Results: ChEMBL document CHEMBL1132658, “Second-generation peptidomimetic inhibitors of protein farnesyltransferase demonstrating improved cellular potency and significant in vivo efficacy” (J Med Chem, 1999)
pEC50, pIC50: −log10 of the molar value.

Legend:
[1] = Biological half-life in the rat; type: ADME, organism-based; conditions: in vivo
How it was run: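 Half-life determined after intravenous dosing in rats.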

[2] = Area under the curve during systemic administration; type: ADME; set-up: concentration or dose not given beside the values; conditions: other: systemic administration
[3] = target: Protein farnesyltransferase (Bos taurus, UniProt P29702+P49355); test: In vitro inhibition of farnesyltransferase purified from bovine brain using scintillation proximity assay
[4] = Portal vein area under the curve after intraduodenal administration; set-up: concentration or dose not given beside the values
NIH3T3 = test: In Vitro inhibition of Ha-Ras procession by using subconfluent NIH3T3 ras-transformed cells; type: functional; conditions: Mus musculus, read-out: ED50 (the source's name)

half-life [1] | AUC [2] | pIC50 [3] | AUC [4] | SMILES | pEC50 (NIH3T3)
49.8 min | 500 ng·h/mL | 10.00 | 3000 ng·h/mL | CSCC[C@H](NC(=O)c1ccc(CN(Cc2ccccc2)c2cccnc2)cc1-c1ccccc1C)C(=O)O | 7.89
 |  | 7.41 |  | CSCC[C@H](NC(=O)c1ccc(CN(C(=O)Cc2ccccc2)c2cccnc2)cc1-c1ccccc1C)C(=O)O | < 6.00
 |  | 8.70 |  | CCCCCc1cc(C(=O)N[C@@H](CCSC)C(=O)O)c(-c2ccccc2C)cc1COc1cccnc1 | 6.00
< 24 min | 1600 ng·h/mL | 9.40 | 3200 ng·h/mL | CSCC[C@H](NC(=O)c1ccc(CN(Cc2ccccc2)Cc2cncs2)cc1-c1ccccc1C)C(=O)O | 6.52
 |  | 9.00 |  | CSCC[C@H](NC(=O)c1cc(Cc2ccccc2)c(COc2cccnc2)cc1-c1ccccc1C)C(=O)O | < 6.00
 |  | 6.29 |  | CSCC[C@H](NC(=O)c1cc(-c2cccs2)c(COc2cccnc2)cc1-c1ccccc1C)C(=O)O | 
 |  | 7.96 |  | CCc1cc(C(=O)N[C@@H](CCSC)C(=O)O)c(-c2ccccc2C)cc1COc1cccnc1 | > 5.00
67.8 min | 300 ng·h/mL | 9.70 | 2400 ng·h/mL | CSCC[C@H](NC(=O)c1ccc(CN(Cc2cc(F)cc(F)c2)Cc2cncs2)cc1-c1ccccc1C)C(=O)O | 6.30
 |  | 7.80 |  | CSCC[C@H](NC(=O)c1ccc(CN(Cc2ccccc2)Cc2cscn2)cc1-c1ccccc1C)C(=O)O | < 6.00
 |  | 6.43 |  | CSCC[C@H](NC(=O)c1cc(-c2ccc(C)cc2)c(COc2cccnc2)cc1-c1ccccc1C)C(=O)O | 
< 24 min | 900 ng·h/mL | 9.10 | 1800 ng·h/mL | CSCC[C@H](NC(=O)c1ccc(CN(Cc2ccccc2)c2cnccn2)cc1-c1ccccc1C)C(=O)O | 7.30
< 24 min | 100 ng·h/mL | 10.00 | 1000 ng·h/mL | CSCC[C@H](NC(=O)c1ccc(CN(CC2CCCCC2)c2cccnc2)cc1-c1ccccc1C)C(=O)O | 8.00
30 min | 20 ng·h/mL | 9.40 | 10400 ng·h/mL | CSCC[C@H](NC(=O)c1ccc(CN(Cc2ccccc2)c2cncnc2)cc1-c1ccccc1C)C(=O)O | 7.05
 |  | 9.40 |  | CSCC[C@H](NC(=O)c1ccc(CNc2cccnc2)cc1-c1ccccc1C)C(=O)O | 5.52
 |  | 7.02 |  | CSCC[C@H](NC(=O)c1cc(-c2cc(Cl)cc(Cl)c2)c(COc2cccnc2)cc1-c1ccccc1C)C(=O)O | 
 |  |  |  | CSCC[C@H](NC(=O)c1ccc(COc2cccnc2)cc1-c1ccccc1C)C(=O)O | 6.40
60 min | 140 ng·h/mL | 8.85 | 3560 ng·h/mL | CSCC[C@H](NC(=O)c1ccc(CN(Cc2cc(F)cc(F)c2)c2cccnc2)cc1-c1ccccc1C)C(=O)O | 7.30
 |  | 9.30 |  | CSCC[C@H](NC(=O)c1cc(CCc2ccccc2)c(COc2cccnc2)cc1-c1ccccc1C)C(=O)O | 6.00
 |  | 7.28 |  | CSCC[C@H](NC(=O)c1ccc(CN(C(=O)c2ccccc2)c2cccnc2)cc1-c1ccccc1C)C(=O)O | < 6.00
48 min | 600 ng·h/mL | 8.85 | 1900 ng·h/mL | CSCC[C@H](NC(=O)c1ccc(CN(Cc2ccccc2)c2ccccc2)cc1-c1ccccc1C)C(=O)O | 6.40
 |  | 7.54 |  | CSCC[C@H](NC(=O)c1cc(CC(C)C)c(COc2cccnc2)cc1-c1ccccc1C)C(=O)O | < 5.00
< 24 min | 400 ng·h/mL | 10.00 | 2400 ng·h/mL | CSCC[C@H](NC(=O)c1ccc(CN(Cc2ccccc2)c2cncc(F)c2)cc1-c1ccccc1C)C(=O)O | 7.52
 |  | 7.92 |  | CSCC[C@H](NC(=O)c1cc(CC2CCCCC2)c(COc2cccnc2)cc1-c1ccccc1C)C(=O)O | 6.00
 |  | 8.15 |  | CSCC[C@H](NC(=O)c1ccc(CN(Cc2ccccc2)Cc2nccs2)cc1-c1ccccc1C)C(=O)O | < 6.00
 |  | 8.15 |  | CSCC[C@H](NC(=O)c1ccc(CN(c2cccnc2)S(=O)(=O)c2ccccc2)cc1-c1ccccc1C)C(=O)O | 
114 min | 10800 ng·h/mL | 9.40 | 14300 ng·h/mL | CSCC[C@H](NC(=O)c1ccc(CN(Cc2cc(F)cc(F)c2)c2ccccc2)cc1-c1ccccc1C)C(=O)O | 6.00
 |  | 7.96 |  | CCCCc1cc(C(=O)N[C@@H](CCSC)C(=O)O)c(-c2ccccc2C)cc1COc1cccnc1 | 
